The source made the active and inactive calls. The rule behind the calls is not given here.
Tests used:
[1] = target: T1, BAG family molecular chaperone regulator 3 (Homo sapiens, UniProt O95817); test: Binding affinity to CM4 sensorchip immobilized C-terminal His tagged human BAG3 transfected in HEK293T cells at 50 uM by SPR analysis
Outline: (§1)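 SPR screen on BAG3-His amine-coupled to a CM4 chip at 60 µg/mL in pH 2.8 acetate. Compound at 50 µM in PBS with 5% DMSO and 0.05% P20 was injected for 90 s at 30 µL/min, then washed. Chip regenerated with 10 mM glycine pH 3. Bound RU read at equilibrium against a void flow cell; 3–10 repeats, mean ± SEM.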

[2] = target: T1, BAG family molecular chaperone regulator 3; test: Binding affinity to CM4 sensorchip immobilized C-terminal His tagged human BAG3 transfected in HEK293T cells assessed as binding capacity at 50 uM by SPR analysis; outline: as §1
[3] = tested on: HD-MB03; test: Antiproliferative activity against human HD-MB03 cells assessed as cell growth inhibition incubated for 72 hrs by resazurin dye based analysis; format: functional
Outline: (§2)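 Cells seeded at 2000/well, treated 24 h later with compounds in a 6-point 2-fold dose series, duplicate wells, two independent experiments. After 72 h, resazurin was added at 44 µM final for 3 h at 37 °C and fluorescence was read at 590 nm. Viability was normalized to 1 µM bortezomib (positive) and 0.5% DMSO (negative) controls. GI50 is the mean ± SEM of dose-response curves.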

[4] = tested on: RS4-11; test: Antiproliferative activity against human RS4-11 cells assessed as cell growth inhibition incubated for 72 hrs by resazurin dye based analysis; format: functional; outline: as §2
[5] = tested on: A549; test: Antiproliferative activity against human A549 cells assessed as cell growth inhibition incubated for 72 hrs by resazurin dye based analysis; format: functional; outline: as §2
[6] = target: T1, BAG family molecular chaperone regulator 3; test: Binding affinity to CM4 sensorchip immobilized glycosylated C-terminal His tagged human BAG3 transfected in HEK293T cells assessed as dissociation constant by SPR analysis
Outline: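 SPR single-cycle kinetics on CM4-immobilized HEK-293T-expressed BAG3-His. Increasing compound concentrations in PBS with 5% DMSO and 0.05% P20 were injected at 30 µL/min without regeneration between injections, with blank subtraction. Kd from steady-state analysis, reported as mean ± SEM and compared by Student t-test.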

[7] = target: T1, BAG family molecular chaperone regulator 3; test: Binding affinity to C-terminal His tagged human BAG3 transfected in HEK293T cells assessed as intermolecular nuclear overhauser effect mediated protein magnetization at 125 uM by waterLOGSY experiment; format: cell-based
Outline: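 Ligand-observed NMR in 50 mM sodium phosphate pH 7.8, 150 mM NaCl, 0.04% NaN3, 1.3% DMSO-d6, 5% D2O. Compound at 125 µM with 5 µM BAG3-His (HEK-293T expressed, purified by IMAC and SEC), each also run without protein. WaterLOGSY used 240 scans, 1.5 s mixing and water inversion at 4.7 ppm. STD used 256 scans with protein saturation at 0.4 ppm.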

[8] = Cytotoxicity against resting human PBMC cells assessed as cell growth inhibition incubated for 72 hrs by MTT assay; format: toxicity, cell-based
[9] = Cytotoxicity against PHA stimulated human PBMC cells assessed as cell growth inhibition incubated for 72 hrs by MTT assay; format: toxicity, cell-based

T1 sequence (O95817 whole entry): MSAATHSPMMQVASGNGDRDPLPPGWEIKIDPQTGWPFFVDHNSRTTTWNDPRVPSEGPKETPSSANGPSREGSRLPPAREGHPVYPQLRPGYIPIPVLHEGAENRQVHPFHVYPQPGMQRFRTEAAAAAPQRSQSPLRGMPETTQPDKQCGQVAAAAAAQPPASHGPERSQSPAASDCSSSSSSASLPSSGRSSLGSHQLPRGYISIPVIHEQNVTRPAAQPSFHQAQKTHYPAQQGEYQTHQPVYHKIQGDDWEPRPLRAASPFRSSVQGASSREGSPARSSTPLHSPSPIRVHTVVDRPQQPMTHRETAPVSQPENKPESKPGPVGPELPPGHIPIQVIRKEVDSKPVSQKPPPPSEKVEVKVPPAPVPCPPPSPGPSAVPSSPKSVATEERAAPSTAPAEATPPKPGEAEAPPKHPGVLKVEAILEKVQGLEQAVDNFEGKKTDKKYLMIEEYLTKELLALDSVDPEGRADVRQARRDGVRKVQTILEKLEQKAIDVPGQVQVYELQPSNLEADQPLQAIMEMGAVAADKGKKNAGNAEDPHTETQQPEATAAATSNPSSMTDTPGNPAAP

SMILES | Activity [1] | Activity [2] | GI50 [3] | GI50 [4] | GI50 [5] | Kd [6] | Activity [7] | GI50 at 72 h [8] | GI50 at 72 h [9]
O=C(CN1C(=O)S/C(=C\c2ccc(O)c(O)c2)C1=O)OCc1ccccc1 | inactive |  |  |  |  |  |  |  | 
CCOC(=O)C(C)N1C(=O)S/C(=C\c2ccc3[nH]ncc3c2)C1=O (racemic) |  | < 5 RU | 28.3 µM | 50.5 µM | 68 µM |  |  |  | 
CS(=O)(=O)Nc1ccc(/C=C2\SC(=O)N(CC(=O)N3CCOCC3)C2=O)cc1 | inactive |  | 47.4 µM | 12.4 µM | 47.7 µM |  |  |  | 
CCOC(=O)C(C)N1C(=O)S/C(=C\c2ccc3[nH]cnc3c2)C1=O (racemic) |  | > 5 RU | 42.5 µM | > 100 µM | > 100 µM | 198 µM |  |  | 
CCOC(=O)C(C)N1C(=O)S/C(=C\c2cc(F)c(O)c(F)c2)C1=O (racemic) | inactive |  | > 100 µM | > 100 µM | > 100 µM |  |  |  | 
CCOC(=O)C(C)N1C(=O)S/C(=C\c2ccc(O)nc2)C1=O (racemic) | inactive |  | > 100 µM | > 100 µM | > 100 µM |  |  |  | 
O=C(O)CN1C(=O)S/C(=C\c2ccc(O)c(O)c2)C1=O | inactive |  | > 100 µM | > 100 µM | > 100 µM |  |  |  | 
CCOC(=O)C(C)N1C(=O)S/C(=C\c2ccc(O)c(O)c2)C1=O (racemic) |  | > 5 RU | 25.3 µM | 5.1 µM | 32.5 µM | 286 µM |  |  | 
CCOC(=O)CN1C(=O)S/C(=C\c2ccc(OC)c(OC)c2)C1=O | inactive |  | 45 µM | > 100 µM | > 100 µM |  |  |  | 
CCOC(=O)CN1C(=O)S/C(=C\c2ccc(O)c(O)c2)C1=O |  |  | 14.8 µM | 6.4 µM | 42.5 µM | 233 µM | Active | > 100 µM | > 100 µM
CCOC(=O)C(C)N1C(=O)/C(=C/c2ccc(O)c(O)c2)N(C)C1=O (stereo unspecified) | inactive |  | 53.3 µM | 17.8 µM | 52.6 µM |  |  |  | 
CCOC(=O)CN1C(=O)S/C(=C\c2ccc(OC)nc2)C1=O | inactive |  | 41.1 µM | > 100 µM | > 100 µM |  |  |  | 
CC(C(=O)N1CCC2(CC1)OCCO2)N1C(=O)S/C(=C\c2ccc(O)c(O)c2)C1=O (racemic) |  | < 5 RU | 31.4 µM | 13.4 µM | 44.1 µM |  |  |  | 
CCOC(=O)C(C)N1C(=O)S/C(=C\c2ccc3c(c2)NC(=O)CO3)C1=O (racemic) | inactive |  | 40.7 µM | 28.1 µM | > 100 µM |  |  |  | 
O=C(CN1C(=O)S/C(=C\c2ccc(O)c(O)c2)C1=O)N1CCOCC1 |  | > 5 RU | 33.1 µM | 24.8 µM | 49.4 µM | 152 µM |  |  | 
CC(C(=O)N1CCOCC1)N1C(=O)S/C(=C\c2ccc(N3CCCC3)cc2)C1=O (racemic) |  | < 5 RU | 7.4 µM | 5.2 µM | 69 µM |  |  |  | 
CC(C(=O)N1CC2(COC2)C1)N1C(=O)S/C(=C\c2ccc(O)c(O)c2)C1=O (racemic) | inactive |  | > 100 µM | > 100 µM | > 100 µM |  |  |  | 
CCOC(=O)CN1C(=O)S/C(=C\c2ccc(O)c(F)c2)C1=O | inactive |  | 58.3 µM | > 100 µM | > 100 µM |  |  |  | 
CCOC(=O)C(C)N1C(=O)S/C(=C\c2ccc(F)c(O)c2)C1=O (racemic) | inactive |  | > 100 µM | > 100 µM | > 100 µM |  |  |  | 
CCOC(=O)CN1C(=O)S/C(=C\c2ccc3c(c2)OCCO3)C1=O | inactive |  | > 100 µM | > 100 µM | > 100 µM |  |  |  | 
CCOC(=O)C(C)N1C(=O)S/C(=C\c2ccc(Cl)c(O)c2)C1=O (racemic) |  | < 5 RU | 5.26 µM | 60.6 µM | > 100 µM |  |  |  | 
CCOC(=O)C(CC)N1C(=O)S/C(=C\c2ccc(O)c(O)c2)C1=O (racemic) |  | > 5 RU | 11.7 µM | 5.13 µM | 29.3 µM |  |  |  | 

SMILES | Activity [1] | Activity [2] | GI50 [3] | GI50 [4] | GI50 [5] | Kd [6] | Activity [7] | GI50 at 72 h [8] | GI50 at 72 h [9]
CCOC(=O)CN1C(=O)S/C(=C\c2cccc(O)c2)C1=O | inactive |  | 40.7 µM | 55 µM | > 100 µM |  |  |  | 
CCNC(=O)C(C)N1C(=O)S/C(=C\c2ccc(O)c(O)c2)C1=O (racemic) | inactive |  | 53.1 µM | 24.8 µM | 70.9 µM |  |  |  | 
CCOC(=O)C(c1ccccc1)N1C(=O)S/C(=C\c2ccc(O)c(O)c2)C1=O (racemic) |  | > 5 RU | 17.6 µM | 9.53 µM | 33.3 µM | 366 µM |  |  | 
CCOC(=O)C(C)N1C(=O)S/C(=C\c2ccc(NS(C)(=O)=O)cc2)C1=O (racemic) |  |  | 17.6 µM | 50.3 µM | > 100 µM |  |  |  | 
CC(C(=O)N1CCOCC1)N1C(=O)S/C(=C\c2ccc(N3CCOCC3)cc2)C1=O (racemic) |  | < 5 RU | > 100 µM | > 100 µM | > 100 µM |  |  |  | 
CC(C(=O)N1CCCCC1)N1C(=O)S/C(=C\c2ccc(O)c(O)c2)C1=O (racemic) |  | > 5 RU | 13.9 µM | 8.6 µM | 29.4 µM | 150 µM |  |  | 
O=C1OCCC1N1C(=O)S/C(=C\c2ccc(O)c(O)c2)C1=O (stereo unspecified) |  | < 5 RU | 20.7 µM | 18.1 µM | 50.2 µM |  |  |  | 
CCOCCN1C(=O)S/C(=C\c2ccc(O)c(O)c2)C1=O | inactive |  | 17.8 µM | 6.1 µM | 34.3 µM |  |  |  | 
CCOC(=O)C(C)N1C(=O)S/C(=C\c2ccc(O)c(Cl)c2)C1=O (racemic) | inactive |  | 26.5 µM | 38.1 µM | 49.4 µM |  |  |  | 
CCOC(=O)CN1C(=O)S/C(=C\c2ccc(Cl)c(Cl)c2)C1=O | inactive |  | > 100 µM | > 100 µM | > 100 µM |  |  |  | 
CCOC(=O)Cc1csc(Oc2ccc(O)cc2)n1 |  | < 5 RU | > 100 µM | > 100 µM | > 100 µM |  |  |  | 
CCOC(=O)CN1C(=O)SC(Cc2ccc(O)c(O)c2)C1=O (stereo unspecified) | inactive |  | 49 µM | 27.6 µM | > 100 µM |  |  |  | 
CCOC(=O)CN1C(=O)S/C(=C(/C)c2ccc(O)c(O)c2)C1=O | inactive |  | 6.4 µM | 7.25 µM | 44.2 µM |  |  |  | 
CCOC(=O)CN1C(=O)S/C(=C\c2ccc(F)cc2)C1=O | inactive |  | 34.7 µM | > 100 µM | > 100 µM |  |  |  | 
O=C(CN1C(=O)S/C(=C\c2cc(Cl)c(O)c(Cl)c2)C1=O)N1CCOCC1 | inactive |  | > 100 µM | > 100 µM | > 100 µM |  |  |  | 
CN(C)C(=O)CN1C(=O)S/C(=C\c2ccc(O)c(O)c2)C1=O | inactive |  | 36.4 µM | 25.6 µM | 48.3 µM |  |  |  | 
CC(C(=O)N1CCOCC1)N1C(=O)S/C(=C\c2ccc(O)c(O)c2)C1=O (racemic) | inactive |  | 48.7 µM | 14.1 µM | 47.9 µM |  |  |  | 
CCOC(=O)C(C1CC1)N1C(=O)S/C(=C\c2ccc(O)c(O)c2)C1=O (racemic) |  | > 5 RU | 15.5 µM | 6.83 µM | 28.1 µM | 204 µM |  |  | 
CCOC(=O)C(C)N1C(=O)S/C(=C\c2ccc3cn[nH]c3c2)C1=O (racemic) |  | < 5 RU | 26.3 µM | 17.8 µM | 57.5 µM |  |  |  | 
CCOC(=O)C(C)N1C(=O)N/C(=C\c2ccc(O)c(O)c2)C1=O (racemic) | inactive |  | 16.9 µM | 11.9 µM | 54.1 µM |  |  |  | 
CCOC(=O)CN1C(=O)S/C(=C\c2ccc(O)cc2)C1=O | inactive |  | 29.5 µM | > 100 µM | > 100 µM |  |  |  | 
CCOC(=O)C(C)N1C(=O)S/C(=C\c2cc(Cl)c(O)c(Cl)c2)C1=O (racemic) |  | < 5 RU | 45.6 µM | 47.2 µM | 72.5 µM |  |  |  | 
